This is an account of results in PubChem BioAssay AID504899 (The Scripps Research Institute Molecular Screening Center, 2011).

For the assay, the system named is DIO C57BL/6 mice, hepatic G6Pase mRNA, 15 mg/kg ip 6 d. Kind of assay: liver G6Pase and PEPCK expression, blood glucose – diet-induced obese mice, pyruvate tolerance test, powder sample, in vivo study for RORA inverse agonist project, late-stage follow-up (AID 504899). As to conditions: stronger effect = lower value. A digest of the protocol: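 System: Obese high-fat-fed male C57BL/6 mice, 30 weeks old | Also added: Pyruvate challenge, 2 g/kg intraperitoneal | Times: 6 h fast before pyruvate, glucose sampled 0, 15, 30, 60 min post-challenge | Detection: Glucometer blood glucose plus liver gene mRNA | Read-out: Gene expression and glucose as % of vehicle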

Regarding `O=S(=O)(Nc1ccc(C(O)(C(F)(F)F)C(F)(F)F)cc1)c1cccs1`, under “DIO C57BL/6 mice, 15 mg/kg ip 6 d, measured here: hepatic PEPCK mRNA, % control”, the PEPCK mRNA expression is 51%. In addition, the blood glucose (DIO C57BL/6 mice, 15 mg/kg ip 6 d, measured here: pyruvate tolerance test blood glucose) worked out at 76%. The G6Pase mRNA expression (dose or concentration not given here) was 52%.
